{
  "source": "ChEMBL document CHEMBL4130442",
  "about": "“Design, synthesis and structure-activity relationship studies of a focused library of pyrimidine moiety with anti-proliferative and anti-metastasis activities in triple negative breast cancer” (Eur J Med Chem, 2017)",
  "key": {"MDA-MB-231 [1]": {"system": "MDA-MB-231", "assay": "Antiproliferative activity against human MDA-MB-231 cells incubated for 24 hrs by MTT assay", "type": "functional, cell-based", "settings": "MDA-MB-231, 24 h", "in_short": "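MDA-MB-231 cells grown in DMEM with 10% FBS under 5% CO2 were seeded at 5×10^4 cells/ml. After 24 h, a concentration series was added for 24, 48 or 72 h and viability was read by MTT. IC50 is mean ± SD of triplicates.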"}, "MDA-MB-231 [2]": {"system": "MDA-MB-231", "assay": "Induction of autophagy in human MDA-MB-231 cells assessed as change in Beclin-1 protein level at 2.5 uM incubated for 24 hrs by Western blot method relative to untreated control", "type": "functional", "in_short": "(§1)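 MDA-MB-231 cells were exposed for 24 h. Adherent and floating cells were pooled and lysed for 1 h at 4 °C in 50 mM Hepes pH 7.4 with 1% Triton X-100, orthovanadate, NaF, EDTA, PMSF, aprotinin and leupeptin. After 12,000 rpm clearing, equal protein was run on 10-15% SDS-PAGE and blotted to PVDF. Detection used HRP-ECL, with β-actin as loading control and densitometric quantification.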"}, "MDA-MB-231 [3]": {"system": "MDA-MB-231", "assay": "Induction of apoptosis in human MDA-MB-231 cells assessed as change in cleaved PARP protein level at 2.5 uM incubated for 24 hrs by Western blot method relative to untreated control", "type": "functional", "in_short": "as §1"}, "MDA-MB-231 [4]": {"system": "MDA-MB-231", "assay": "Induction of apoptosis in human MDA-MB-231 cells assessed as change in cleaved PARP protein level at 5 uM incubated for 24 hrs by Western blot method relative to untreated control", "type": "functional", "in_short": "as §1"}, "MDA-MB-231 [5]": {"system": "MDA-MB-231", "assay": "Induction of apoptosis in human MDA-MB-231 cells assessed as change in cleaved caspase-3 protein level at 2.5 uM incubated for 24 hrs by Western blot method relative to untreated control", "type": "functional", "in_short": "as §1"}, "MDA-MB-231 [6]": {"system": "MDA-MB-231", "assay": "Induction of apoptosis in human MDA-MB-231 cells assessed as change in cleaved caspase-3 protein level at 5 uM incubated for 24 hrs by Western blot method relative to untreated control", "type": "functional", "in_short": "as §1"}, "[7]": {"molecular_target": "T1, Platelet-derived growth factor receptor beta (Homo sapiens, UniProt P09619)", "T1 sequence (P09619 whole entry)": "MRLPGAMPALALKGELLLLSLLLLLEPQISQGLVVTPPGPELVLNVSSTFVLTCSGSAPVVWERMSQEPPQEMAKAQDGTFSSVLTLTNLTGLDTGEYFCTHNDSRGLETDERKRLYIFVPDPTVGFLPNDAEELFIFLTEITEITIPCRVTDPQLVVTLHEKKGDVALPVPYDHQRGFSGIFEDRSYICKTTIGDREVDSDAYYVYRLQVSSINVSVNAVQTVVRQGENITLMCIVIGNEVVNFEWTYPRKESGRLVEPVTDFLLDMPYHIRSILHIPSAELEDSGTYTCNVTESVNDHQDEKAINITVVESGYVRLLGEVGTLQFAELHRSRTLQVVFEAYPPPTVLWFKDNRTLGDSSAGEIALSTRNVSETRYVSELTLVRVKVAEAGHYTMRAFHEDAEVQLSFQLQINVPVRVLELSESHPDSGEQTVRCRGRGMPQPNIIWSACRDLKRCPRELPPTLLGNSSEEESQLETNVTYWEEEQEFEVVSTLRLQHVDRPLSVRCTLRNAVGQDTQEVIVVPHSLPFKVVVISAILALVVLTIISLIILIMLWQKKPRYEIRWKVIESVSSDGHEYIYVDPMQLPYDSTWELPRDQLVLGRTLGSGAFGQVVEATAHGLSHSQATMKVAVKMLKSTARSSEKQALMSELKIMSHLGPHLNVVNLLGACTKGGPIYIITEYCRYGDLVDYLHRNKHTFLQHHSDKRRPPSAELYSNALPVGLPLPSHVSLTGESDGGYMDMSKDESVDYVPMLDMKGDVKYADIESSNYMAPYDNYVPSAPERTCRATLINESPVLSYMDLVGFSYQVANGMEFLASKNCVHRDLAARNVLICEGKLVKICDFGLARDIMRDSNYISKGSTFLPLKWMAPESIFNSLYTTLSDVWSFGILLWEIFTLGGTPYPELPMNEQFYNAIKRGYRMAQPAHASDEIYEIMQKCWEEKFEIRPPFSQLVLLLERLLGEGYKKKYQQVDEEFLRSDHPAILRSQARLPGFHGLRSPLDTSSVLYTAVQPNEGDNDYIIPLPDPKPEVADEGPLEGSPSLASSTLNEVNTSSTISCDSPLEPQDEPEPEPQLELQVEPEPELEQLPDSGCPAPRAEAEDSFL", "assay": "Inhibition of PDGFRbeta in human MDA-MB-231 cells assessed as PDGFRbeta Tyr740 phosphorylation level at 5 uM incubated for 24 hrs by Western blot relative to untreated control", "type": "cell-based", "in_short": "(§2)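 Cells were treated 24 h at several concentrations. Pooled adherent and floating cells were lysed in Hepes 50 mM pH 7.4 / 1% Triton X-100 buffer with vanadate, NaF, EDTA, PMSF, aprotinin and leupeptin. Equal protein was run on 10-15% SDS-PAGE and blotted to PVDF. PDGFR-β-AKT-ULK1 pathway phospho-proteins were probed and detected by ECL, with β-actin as loading control.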"}, "[8]": {"molecular_target": "T1, Platelet-derived growth factor receptor beta", "assay": "Inhibition of PDGFRbeta in human MDA-MB-231 cells assessed as Akt Ser473 phosphorylation level at 2.5 uM incubated for 24 hrs by Western blot relative to untreated control", "type": "cell-based", "in_short": "as §2"}, "[9]": {"molecular_target": "T1, Platelet-derived growth factor receptor beta", "assay": "Inhibition of PDGFRbeta in human MDA-MB-231 cells assessed as Akt Ser473 phosphorylation level at 5 uM incubated for 24 hrs by Western blot relative to untreated control", "type": "cell-based", "in_short": "as §2"}, "[10]": {"molecular_target": "T1, Platelet-derived growth factor receptor beta", "assay": "Inhibition of PDGFRbeta in human MDA-MB-231 cells assessed as Akt Ser473 phosphorylation level at 10 uM incubated for 24 hrs by Western blot relative to untreated control", "type": "cell-based", "in_short": "as §2"}, "[11]": {"molecular_target": "T1, Platelet-derived growth factor receptor beta", "assay": "Inhibition of PDGFRbeta in human MDA-MB-231 cells assessed as ULK Ser555 phosphorylation level at 5 uM incubated for 24 hrs by Western blot relative to untreated control", "type": "cell-based", "in_short": "as §2"}, "MDA-MB-231 [12]": {"system": "MDA-MB-231", "assay": "Effect on total PDGFRbeta protein level in human MDA-MB-231 cells at 5 uM incubated for 24 hrs by Western blot relative to untreated control", "type": "ADME, cell-based", "settings": "mda-mb-231, 24 h", "in_short": "as §1"}, "MDA-MB-231 [13]": {"system": "MDA-MB-231", "assay": "Effect on total mTOR protein level in human MDA-MB-231 cells at 2.5 uM incubated for 24 hrs by Western blot relative to untreated control", "type": "ADME, cell-based", "settings": "mda-mb-231, 24 h", "in_short": "as §1"}, "MDA-MB-231 [14]": {"system": "MDA-MB-231", "assay": "Effect on total ULK1 protein level in human MDA-MB-231 cells at 5 uM incubated for 24 hrs by Western blot relative to untreated control", "type": "ADME, cell-based", "settings": "mda-mb-231, 24 h", "in_short": "as §1"}, "MDA-MB-231 [15]": {"system": "MDA-MB-231", "assay": "Induction of autophagy in human MDA-MB-231 cells assessed as change in LC3-2 protein level at 2.5 uM incubated for 24 hrs in presence of control siRNA by Western blot method relative to untreated control", "type": "functional", "in_short": "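Before treatment, MDA-MB-231 cells were transfected with control or PDGFR-β siRNA, then exposed to 2.5 μM compound for 24 h. Lysates of pooled adherent and floating cells were immunoblotted (10-15% SDS-PAGE, PVDF, ECL) for PDGFR-β-AKT-ULK1 autophagy signalling markers, with β-actin as loading control.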"}, "[16]": {"molecular_target": "T1, Platelet-derived growth factor receptor beta", "assay": "Inhibition of PDGFRbeta in human MDA-MB-231 cells assessed as Akt Ser473 phosphorylation level at 2.5 uM incubated for 24 hrs in presence of control siRNA by Western blot relative to untreated control", "type": "cell-based", "in_short": "(§3)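 Cells were transfected with control or PDGFR-β siRNA, then treated with 2.5 μM compound for 24 h. PDGFR-β-AKT-ULK1 pathway phospho-proteins were assessed by western blot: lysis in Hepes pH 7.4 / Triton buffer, 10-15% SDS-PAGE, PVDF, ECL detection, β-actin as loading control.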"}, "[17]": {"molecular_target": "T1, Platelet-derived growth factor receptor beta", "assay": "Inhibition of PDGFRbeta in human MDA-MB-231 cells assessed as Akt Ser473 phosphorylation level at 2.5 uM incubated for 24 hrs in absence of PDGFRbeta siRNA by Western blot relative to untreated control", "type": "cell-based", "in_short": "as §3"}, "[18]": {"molecular_target": "T1, Platelet-derived growth factor receptor beta", "assay": "Inhibition of PDGFRbeta in human MDA-MB-231 cells assessed as ULK Ser317 phosphorylation level at 2.5 uM incubated for 24 hrs in presence of control siRNA by Western blot relative to untreated control", "type": "cell-based", "in_short": "as §3"}, "[19]": {"molecular_target": "T1, Platelet-derived growth factor receptor beta", "assay": "Inhibition of PDGFRbeta in human MDA-MB-231 cells assessed as ULK Ser555 phosphorylation level at 2.5 uM incubated for 24 hrs in presence of PDGFRbeta siRNA by Western blot relative to untreated control", "type": "cell-based", "in_short": "as §3"}, "MDA-MB-231 [20]": {"system": "MDA-MB-231", "assay": "Activation of ERK in human MDA-MB-231 cells assessed as ERK phosphorylation level at 2.5 to 10 uM incubated for 24 hrs by immunofluorescence assay", "type": "cell-based", "in_short": "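MDA-MB-231 cells (ATCC; DMEM, 10% FBS, 5% CO2) were treated, blocked in PBS with 1.5% goat serum, then given p-ERK antibody (1:200 in PBS with 1% BSA) overnight at 4 °C. TRITC-labelled secondary antibody followed for 1 h at room temperature. Nuclear fluorescence was read by microscopy.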"}, "MDA-MB-231 [21]": {"system": "MDA-MB-231", "assay": "Effect on total MEK1/2 protein level in human MDA-MB-231 cells at 2.5 uM incubated for 24 hrs in presence of PDGFRbeta siRNA by Western blot relative to untreated control", "type": "cell-based", "settings": "mda-mb-231, 24 h"}, "[22]": {"molecular_target": "T1, Platelet-derived growth factor receptor beta", "assay": "Inhibition of PDGFRbeta in human MDA-MB-231 cells assessed as C-Raf Ser338 phosphorylation level at 5 uM incubated for 24 hrs in presence of PDGFRbeta siRNA by Western blot relative to untreated control", "type": "cell-based"}, "MDA-MB-231 [23]": {"system": "MDA-MB-231", "assay": "Effect on total Ras protein level in human MDA-MB-231 cells at 10 uM incubated for 24 hrs by Western blot relative to untreated control", "settings": "mda-mb-231, 24 h"}},
  "note": "Activity calls are given as the source filed them. The calls are words filed in the database; no cut-off is given here.",
  "data": [
    {"smiles": "COc1cccc(Nc2cc(N3CCN(C(=O)Nc4ccc(C(F)(F)F)cc4)CC3)ncn2)c1", "values": [
      {"measurement": "IC50", "setting": "MDA-MB-231 [1]", "value": "730 to 750", "unit": "nM"},
      {"measurement": "fold change (FC)", "setting": "MDA-MB-231 [2]", "value": 2.3},
      {"measurement": "fold change (FC)", "setting": "MDA-MB-231 [3]", "value": 0.89},
      {"measurement": "fold change (FC)", "setting": "MDA-MB-231 [4]", "value": 0.85},
      {"measurement": "fold change (FC)", "setting": "MDA-MB-231 [5]", "value": 0.87},
      {"measurement": "fold change (FC)", "setting": "MDA-MB-231 [6]", "value": 0.88},
      {"measurement": "fold change (FC)", "setting": "[7]", "value": 0.78},
      {"measurement": "fold change (FC)", "setting": "[8]", "value": 0.45},
      {"measurement": "fold change (FC)", "setting": "[9]", "value": 0.23},
      {"measurement": "fold change (FC)", "setting": "[10]", "value": 0.18},
      {"measurement": "fold change (FC)", "setting": "[11]", "value": 4.2},
      {"measurement": "fold change (FC)", "setting": "MDA-MB-231 [12]", "value": 1.1},
      {"measurement": "fold change (FC)", "setting": "MDA-MB-231 [13]", "value": 0.37},
      {"measurement": "fold change (FC)", "setting": "MDA-MB-231 [14]", "value": 0.91},
      {"measurement": "fold change (FC)", "setting": "MDA-MB-231 [15]", "value": 2.34},
      {"measurement": "fold change (FC)", "setting": "[16]", "value": 0.88},
      {"measurement": "fold change (FC)", "setting": "[17]", "value": 0.48},
      {"measurement": "fold change (FC)", "setting": "[18]", "value": 3.21},
      {"measurement": "fold change (FC)", "setting": "[19]", "value": 3.69},
      {"measurement": "Activity", "setting": "MDA-MB-231 [20]", "value": "Active"},
      {"measurement": "fold change (FC)", "setting": "MDA-MB-231 [21]", "value": 1.05},
      {"measurement": "fold change (FC)", "setting": "[22]", "value": 0.78},
      {"measurement": "fold change (FC)", "setting": "MDA-MB-231 [23]", "value": 2.32}
    ]}
  ]
}
